Results taken from ChEMBL document CHEMBL4425177, “Effects of stereochemistry, saturation, and hydrocarbon chain length on the ability of synthetic constrained azacyclic sphingolipids to trigger nutrient transporter down-regulation, vacuolation, and cell death” (Bioorg Med Chem, 2016).

Legend:
FL5.12 [1] = test: Induction of vacuolation in mouse FL5.12A cells assessed as vacuolation score at 30 uM measured at 3 hrs by fluorescence microscopic analysis; format: functional
FL5.12 [2] = test: Downregulation of CD98 expression level in mouse FL5.12A cells at 30 uM measured at 3 hrs by flow cytometric analysis; format: functional
FL5.12 [3] = test: Cytotoxicity against mouse FL5.12A cells after 48 hrs by DAPI staining-based flow cytometric analysis; format: functional, cell-based; settings: FL5.12, 48 h
FL5.12 [4] = test: Downregulation of CD98 expression level in mouse FL5.12A cells at 2.5 uM measured at 3 hrs by flow cytometric analysis; format: functional
How it was run: (§1)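 FL5.12 cells treated at 2.5 µM. Nutrient transporter loss measured as mean ± SEM. Vacuolation scored semi-quantitatively from 0 to 84, roughly twice the percent of cytosol occupied by vacuoles, mean ± SEM.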

FL5.12 [5] = test: Induction of vacuolation in mouse FL5.12A cells assessed as vacuolation score at 2.5 uM measured at 3 hrs by fluorescence microscopic analysis; format: functional; how it was run: as §1
FL5.12 [6] = test: Induction of vacuolation in mouse FL5.12A cells assessed as vacuolation score at 50 uM measured at 3 hrs by fluorescence microscopic analysis; format: functional
FL5.12 [7] = test: Downregulation of CD98 expression level in mouse FL5.12A cells at 50 uM measured at 3 hrs by flow cytometric analysis

| Compound | Activity (FL5.12 [1]) | Activity (FL5.12 [2]) [%] | IC50 (FL5.12 [3]) [µM] | Activity (FL5.12 [4]) [%] | Activity (FL5.12 [5]) | Activity (FL5.12 [6]) | Activity (FL5.12 [7]) [%] |
| --- | --- | --- | --- | --- | --- | --- | --- |
| CCCCCCCCc1ccc(CO[C@@H]2C[C@@H](CO)N(C(=N)N)C2)cc1.Cl.Cl | 0 | 34 | 17.3 |  |  |  |  |
| CCCCCCCCc1ccc(CCC(N)(CO)CO)cc1 [FINGOLIMOD] |  |  | 2.4 | 68 | 82 |  |  |
| CCCCCCCCCCCCCCc1ccc(CO[C@H]2CN[C@H](CO)C2)cc1.Cl |  |  | 5.7 | 19 | 3 |  |  |
| CCCCCCCCCCCCC/C=C/[C@@H](O)[C@H](CO)NC(C)=O (stereo in doubt; 9) |  |  | 33 |  |  | 0 | 47 |
| CCCCCCCCc1ccc(CO[C@H]2CN[C@H](CO)C2)cc1.Cl |  |  | 3 | 48 | 47 |  |  |
| CCCCCCCCc1ccc([C@@H]2CCN[C@H]2CO)cc1.Cl |  |  | 1.7 | 47 | 53 |  |  |
| CCCCCCCCCCCCC/C=C/[C@@H](O)[C@H](CO)N(C)C [DIMETHYLSPINGOSINE] |  |  | 0.8 | 69 | 72 |  |  |
| CCCCCCCCC/C=C/CO[C@@H]1CN[C@@H](CO)C1.Cl |  |  | 2.6 | 34 | 9 |  |  |
| CCCCCCCCc1ccc(CO[C@@H]2CN[C@@H](CO)C2)cc1.Cl |  |  | 2 | 63 | 33 |  |  |
| CCCCCCCCCCc1ccc(CO[C@H]2CN[C@H](CO)C2)cc1.Cl |  |  | 3.6 | 28 | 36 |  |  |
| CCCCCCCCCC/C=C/c1ccc(CO[C@H]2CN[C@H](CO)C2)cc1.Cl |  |  | 2.4 | 40 | 76 |  |  |
| CCCCCCCCCCCC/C=C/c1ccc(CO[C@@H]2CN[C@@H](CO)C2)cc1.Cl |  |  | 5.1 | 19 | 8 |  |  |
| CCCCCC/C=C/c1ccc(CO[C@@H]2CN[C@@H](CO)C2)cc1.Cl |  |  | 1.4 | 64 | 27 |  |  |
| CCCC/C=C/c1ccc(CO[C@@H]2CN[C@@H](CO)C2)cc1.Cl |  |  | 5.5 | 30 | 0 |  |  |
| CCCCCCCCCCCCCCc1ccc(CO[C@@H]2CN[C@@H](CO)C2)cc1.Cl |  |  | 10.5 | 12 | 4 |  |  |
| CCCCCCCCc1ccc(CO[C@H]2C[C@H](CO)N(C(=N)N)C2)cc1.Cl.Cl | 0 | 35 | 14.2 |  |  |  |  |
| CCCCCCCCCC/C=C/c1ccc(CO[C@@H]2CN[C@@H](CO)C2)cc1.Cl |  |  | 2.8 | 52 | 33 |  |  |

| Compound | Activity (FL5.12 [1]) | Activity (FL5.12 [2]) [%] | IC50 (FL5.12 [3]) [µM] | Activity (FL5.12 [4]) [%] | Activity (FL5.12 [5]) | Activity (FL5.12 [6]) | Activity (FL5.12 [7]) [%] |
| --- | --- | --- | --- | --- | --- | --- | --- |
| CCCCCCCCCCCCO[C@H]1CN[C@H](CO)C1.Cl |  |  | 2.5 | 45 | 36 |  |  |
| CCCCCC/C=C/c1ccc([C@H]2CCN[C@@H]2CO)cc1.Cl |  |  | 1.7 | 58 | 84 |  |  |
| CCCCCCCCc1ccc(CO[C@H]2C[C@H](CO)N(C(C)=O)C2)cc1 |  |  | 29.7 |  |  | 1 | 37 |
| CCCCCCCCC/C=C/CO[C@H]1CN[C@H](CO)C1.Cl |  |  | 3.3 | 30 | 20 |  |  |
| CCCCCCCCCCCCO[C@@H]1CN[C@@H](CO)C1.Cl |  |  | 1.2 | 57 | 53 |  |  |
| CCCCCCCCc1ccc([C@H]2CCN[C@@H]2CO)cc1.Cl |  |  | 1.9 | 54 | 81 |  |  |
| CCCCCC/C=C/c1ccc(CO[C@H]2C[C@H](CO)N(C)C2)cc1.Cl |  |  | 1.9 | 31 | 26 |  |  |
| CCCCCCCCCCCCCCC[C@@H](O)[C@@H](N)CO [DIHYDROSPINGOSINE] |  |  | 3.5 | 47 | 38 |  |  |
| CCCC/C=C/c1ccc(CO[C@H]2CN[C@H](CO)C2)cc1.Cl |  |  | 5.7 | 9 | 5 |  |  |
| CCCCCCCCCCCCc1ccc(CO[C@@H]2CN[C@@H](CO)C2)cc1.Cl |  |  | 10.1 | 13 | 3 |  |  |
| CCCCCCCCCCCCc1ccc(CO[C@H]2CN[C@H](CO)C2)cc1.Cl |  |  | 3.9 | 14 | 30 |  |  |
| CCCCCC/C=C/c1ccc([C@H]2CCN(C(C)=O)[C@@H]2CO)cc1 |  |  | 46.2 | 40 | 2 |  |  |
| CCCCCCCCc1ccc([C@H]2CCN(C(C)=O)[C@@H]2CO)cc1 |  |  | 39.7 | 40 | 0 |  |  |
| CCCCCCc1ccc(CO[C@@H]2CN[C@@H](CO)C2)cc1.Cl |  |  | 2.7 | 30 | 0 |  |  |
| CCCCCCCCCCCC/C=C/c1ccc(CO[C@H]2CN[C@H](CO)C2)cc1.Cl |  |  | 7.3 | 20 | 1 |  |  |
| CCCCCCCCCCCCC/C=C/[C@@H](O)[C@@H](N)CO [SPHINGOSINE] |  |  | 3.6 | 48 | 57 |  |  |
| CCCCCC/C=C/c1ccc(CO[C@H]2CN[C@H](CO)C2)cc1.Cl |  |  | 2.4 | 41 | 70 |  |  |
